# Shown are actives, neighbours in structure and some others; about 1.8% of the full set was active somewhere.
# M4 ag: agonists of human muscarinic M4 receptor (CHRM4); CHO-K1 hM4/Gqi5, Fluo-8 calcium fluorescence; vehicle 0%, full acetylcholine response 100%; AID 624127; P08173; 360,000 compounds, 0.14% hits; activation, % at 3 µM;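 active = activation above the run mean over all test wells plus 3 SD, cut at about 32% in these data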;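 also: peak over basal fluorescence ratio per well then scaled between controls; 0% = DMSO wells and 100% = acetylcholine at EC100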
# Target sequence (P08173 whole entry, looked up): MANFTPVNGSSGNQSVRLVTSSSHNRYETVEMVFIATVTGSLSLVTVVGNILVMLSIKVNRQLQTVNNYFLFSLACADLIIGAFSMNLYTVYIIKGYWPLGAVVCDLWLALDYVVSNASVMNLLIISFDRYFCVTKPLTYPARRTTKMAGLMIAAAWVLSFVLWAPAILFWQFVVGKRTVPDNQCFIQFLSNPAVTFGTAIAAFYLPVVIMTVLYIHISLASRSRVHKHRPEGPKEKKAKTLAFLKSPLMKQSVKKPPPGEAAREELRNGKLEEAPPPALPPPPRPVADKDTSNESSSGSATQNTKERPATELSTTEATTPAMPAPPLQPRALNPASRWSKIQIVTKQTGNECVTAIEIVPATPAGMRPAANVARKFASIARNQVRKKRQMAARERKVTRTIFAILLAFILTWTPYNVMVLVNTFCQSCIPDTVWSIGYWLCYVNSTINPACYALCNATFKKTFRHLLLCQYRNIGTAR
# M4 PAM: potentiates acetylcholine response at human M4 receptor. CHO-K1 hM4/Gqi5, Fluo-8 calcium fluorescence, ACh EC20; 0% = ACh EC20, 100% = maximal ACh. activation, % at 3 µM. 360,000 compounds, 0.4% hits. AID 624126;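 active = activation above its plate's cutoff, the mean activation of sample wells plus 3 SD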
# M5 ag: agonists of human muscarinic M5 receptor (CHRM5); CHO-K1 hM5 cells, Fluo-8 calcium fluorescence; 0% DMSO wells, 100% maximal acetylcholine response; activation, % at 3 µM; 360,000 compounds, 0.19% hits;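 active = activation above the run's mean over test compounds plus 3 SD, cut at about 23% in these data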;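 also: signal is peak over basal fluorescence ratio across the kinetic read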
# M5 PAM: positive allosteric modulators of human muscarinic M5 receptor | P08912 | CHO-K1 hM5, Fluo-8 calcium, ACh EC20 PAM; 0% = ACh EC20, 100% = ACh EC100 | activation, % at 3 µM | 360,000 compounds, 0.3% hits;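 active = activation above the run cutoff, the mean activation of all test compounds plus 3 SD, cut at about 18% in these data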
#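 Assay system – human M5 receptor in CHO-K1 cells · Read-out – % activation, ACh-normalized · Technique – Fluo-8 calcium fluorescence · Dosing – single-point, 3 µM nominal · Incubation – Fluo-8 loading 80 min at 37 °C plus 30 min room temperature · Repeats – singlicate, one well per test compound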
# CHRM4 antagonist: CHRM4 antagonism in calcium assay; P08173; CHO-hM4 cells, ACh EC80, Fluo-8 calcium fluorescence; inhibition, % at 3 µM; 360,000 compounds, 0.73% hits;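 active = inhibition above its plate's cutoff, the mean inhibition of sample wells plus 3 SD, cut at about 27% in these data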;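 also: 0% = acetylcholine EC80 with DMSO and 100% = DMSO without agonist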
# M5 antag: antagonists of human muscarinic M5 receptor (CHRM5); P08912; CHO-hM5 cells, Fluo-8 calcium fluorescence, ACh EC80; inhibition, % at 3 µM; 360,000 compounds, 0.59% hits;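 active = inhibition above a per-plate cutoff, the mean of that plate's test compounds plus 3 SD, cut at about 27% in these data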;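 also: 0% = acetylcholine EC80 with DMSO and 100% = DMSO without agonist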
# The depositor's hits bear a star.
SMILES,M4 ag,M4 PAM,M5 ag,M5 PAM,CHRM4 antagonist,M5 antag
CCOC(=O)c1sc(NC(=O)Nc2ccccc2Cl)cc1C,10,-6,3,-22,-20,21
Cc1cn2c(=O)c(C(=O)N3CCN(c4ccccc4Cl)CC3)cnc2s1,1,5,0,3,-14,3
O=C(Oc1ccc(Br)cc1C(=S)N1CCCC1)c1ccccc1F,1,-6,-5,-11,-11,9
COc1cc(C2C=C(c3cccs3)Nc3ncnn32)cc(OC)c1OC (configuration not stated),34*,-14,19,-9,10,16
CCNc1nc(NC(C)C)nc(NS(=O)(=O)c2ccc(N)cc2)n1,1,30*,3,0,-17,3
O=C1NC[C@@H](CCCCN2C[C@H](Cc3ccccc3)N(Cc3ccccc3)C(=O)C2=O)N(CC2CCCCC2)C1=O,0,4,1,0,1,2
CCC1CCCCN1CCNS(=O)(=O)c1ccc2c(c1)oc(=O)n2C (configuration not stated),0,-14,-1,-1,29*,0
O=S1(=O)[C@H]2C[C@@H]3C=C[C@@]2(CN1Cc1ccc(F)cc1)O3,1,14,-2,3,6,12
CC1=C(n2nnc([N+](=O)[O-])n2)C(c2cccnc2)C(C#N)=C(N)O1 (configuration not stated),1,5,2,0,5,-2
CC1CCN(C(=O)c2ccccc2NS(=O)(=O)c2ccccc2)CC1,1,5,-7,1,-11,2
O=C1CC2(CCN(C(=O)c3ccccc3[N+](=O)[O-])CC2)Oc2ccccc21,3,0,5,0,-5,4
CCCc1nc2n[nH]c(N)c2c2c1CCCC2,2,26*,-4,12,2,-3
COCCNC(=O)C(c1ccc(F)cc1)N(C(=O)CCC(=O)Nc1ccccn1)c1ccc(C)cc1 (configuration not stated),16,30*,1,13,23,29*
Nc1nc2ccccc2cc1C(=O)NCCCCc1ccccc1,17,-8,8,-23,14,28*
O=c1cc(-c2ccc(O)cc2)oc2ccc(O)cc12,0,42*,-3,1,12,12
CC(S(=O)(=O)c1ccccc1)S(=O)(=O)c1ccccc1,1,-1,-1,-3,-1,16
CCOc1ccc2cc(S(=O)(=O)N3CCCCC3)ccc2c1,1,0,-4,-1,12,4
CCOC(=O)C1CCN(C(=O)c2ccco2)CC1,1,18,0,0,-5,4
c1ccc(-c2cncnc2)cc1,2,4,7,20*,8,-9
CC(=O)c1cccc(S(=O)(=O)N2CCC(C(=O)O)CC2)c1,1,-9,1,5,-6,-8
CC(=O)Nc1cccc2ccc(O)cc12,0,16*,-2,3,-11,5
CCOc1cc(CNCCc2ccc(S(N)(=O)=O)cc2)cc(Cl)c1OCc1ccccc1,30,-5,14,-19,46*,21
O=c1[nH]cc([N+](=O)[O-])cc1Br,0,4,0,1,-3,-2
COC(=O)c1ccc(NC(=O)Nc2ccc(F)c(Cl)c2)cc1,25,-8,15,-21,9,31*
NC(=O)C1CCN(CC(=O)NC(=O)NC2CCCC2)CC1,2,20*,-1,-1,-6,9
SMILES,M4 ag,M4 PAM,M5 ag,M5 PAM,CHRM4 antagonist,M5 antag
C1CCN(C2CCN(c3nc4nonc4nc3N3CCSCC3)CC2)C1,1,-20,-9,-11,31*,7
CC(C)C[C@@H](CO)N(Cc1ccccc1)S(=O)(=O)N(Cc1ccccc1)[C@@H](CO)CC(C)C,10,-14,-1,-21,26,16
CCN(CC)C1CCN(C(=O)c2cc(COc3cccc4cccnc34)on2)C1 (configuration not stated),1,-25,-8,-4,38*,9
CCOC(=O)C(C(=O)Nc1ccc(C)cc1)C1CCCCC1 (configuration not stated),0,45*,-8,7,-2,-1
Cc1cc(Cl)ccc1OC(C)C(=O)Nc1ccc(C(=O)Nc2ccccc2C(=O)O)cc1 (configuration not stated),-2,23*,2,17,-11,-11
O=C(COC(=O)c1ccc([N+](=O)[O-])o1)Nc1ccc2c(c1)OCO2,1,9,3,-9,0,11
O=C(NCC1CCN(Cc2ccc(Cl)cc2)CC1)C1CCCN(c2ncnc3c2nc2n3CCCCC2)C1 (configuration not stated),10,-23,-9,-4,84*,10
OC(CCN1CCCCC1)(c1ccccc1)c1ccccc1,1,-18,-1,-18,100*,99*
Cc1noc(-c2ccccc2)c1NC(=O)Nc1ccc(Cl)cc1,10,-58,-2,-20,37*,23
Nc1ncnc2c1ncn2[C@@H]1O[C@H](C(=O)NCC2CCN(Cc3ccccc3)CC2)[C@@H](O)[C@H]1O,0,-7,0,9,-1,-2
CCOC(=O)C1CCNC(=O)C1=O (configuration not stated),0,2,0,2,-3,5
CC12CCC3c4cc(CN5CCOCC5)c(O)cc4CCC3C1CCC2=O (configuration not stated),0,2,-2,0,5,7
Cc1cc(NC(=O)c2ccc(F)c(S(=O)(=O)N3CCCCC3)c2)no1,0,-14,-3,-7,51*,9
C=C(c1ccccc1)c1ccccc1N,-3,2,-1,12,0,7
COC(=O)c1cc(S(=O)(=O)NCC2CCN(CCc3ccc(OC)cc3)CC2)cn1C,1,-5,-8,1,2,-8
CN1CCC(OC(=O)c2ccccc2Cl)CC1,1,-11,-11,-21,2,34*
